# The list is not random: actives were taken first. Their share in the collection is about 3.7%.
# Kir21 inh – Kir2.1 (mouse) channel inhibition; hit rate 0.85% among 310,000; B-score at 10 µM; P35561; HEK293-Kir2.1, FluxOR thallium flux fluorescence; active compounds read low;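 active = fluorescence ratio B-score at or below minus 3 SD of library scores, with starting-brightness B-score within 2 SD, cut at about -4.2 in these data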;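 note: channel flux triggered by added potassium and thallium sulfate stimulus; B-score of peak minus minimum fluorescence over baseline after thallium stimulus; more negative B-score means stronger Kir2.1 block with less thallium influx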
# KCNK9 inh – human KCNK9 channel inhibition; Q9NPC2; HEK293 KCNK9, FluxOR thallium flux fluorescence; active compounds read low; B-score at 10 µM; hit rate 1.2% among 310,000; AID 488922;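 active = ratio B-score over 3 SD below the library mean, with starting fluorescence within 5 SD of its mean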;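 note: negative B-score means less thallium flux so channel inhibition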
# KCNQ1 act – potentiators or activators of human KCNQ1 potassium channel; B-score at 10 µM; P51787; CHO-K1 KCNQ1, thallium flux FluxOR fluorescence; active compounds read high; hit rate 0.35% among 310,000;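 active = fluorescence ratio B-score, a plate-corrected score, at least three library SD, with initial intensity B-score within 5 SD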
#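 Material: CHO-K1 cells stably expressing KCNQ1. Medium: assay buffer for compound exposure, DMSO matched across wells. Reagent: K+/Tl+ depolarizing stimulus. Compound dosing: single-concentration screen. Times: 37 °C overnight plating, 90-min dark dye load, 20-min compound pretreatment. Technique: FluxOR Tl+ flux fluorescence.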
# KCNQ1 inh – inhibitors of human KCNQ1 potassium channel | AID 2642 | hit rate 1.3% among 310,000 | B-score at 10 µM | CHO-K1 KCNQ1, FluxOR thallium flux fluorescence; active compounds read high;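 active = compounds whose thallium flux B-score, printed positive for inhibition, exceeds three library SD while starting fluorescence stays within three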;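 note: channel opened by potassium depolarization with thallium stimulus after 20 min compound exposure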
# KCNK3 block – human KCNK3 channel inhibition, primary screen; hit rate 0.84% among 340,000; O14649; B-score at 10 µM; CHO-KCNK3 thallium flux, FluxOR fluorescence; active compounds read low; AID 602410;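 active = B-score under library mean minus 4 SD, starting fluorescence ratio at most library mean plus 5 SD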;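 note: more negative B-score means stronger inhibition of thallium flux through KCNK3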
# Target sequence (O14649 whole entry, looked up): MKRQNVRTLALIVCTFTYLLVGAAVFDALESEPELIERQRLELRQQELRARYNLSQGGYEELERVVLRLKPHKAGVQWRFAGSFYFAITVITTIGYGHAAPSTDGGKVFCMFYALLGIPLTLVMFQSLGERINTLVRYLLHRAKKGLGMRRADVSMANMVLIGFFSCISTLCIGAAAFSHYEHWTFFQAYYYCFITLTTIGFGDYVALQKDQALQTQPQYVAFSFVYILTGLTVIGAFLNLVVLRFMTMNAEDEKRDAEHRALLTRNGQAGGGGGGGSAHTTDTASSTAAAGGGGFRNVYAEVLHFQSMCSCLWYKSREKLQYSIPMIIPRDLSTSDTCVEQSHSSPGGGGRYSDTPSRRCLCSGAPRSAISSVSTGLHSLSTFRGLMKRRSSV
# hERG rescue – compounds protecting human hERG from proarrhythmic drug block. Q12809. CHO-hERG, FluxOR thallium flux, dofetilide IC70 present. activation (rescue from dofetilide block), less the hit threshold, % at 10 µM. hit rate 0.51% among 310,000;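 active = activation above the mean of controls blocked by dofetilide plus 5 SD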;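 note: thallium influx through hERG after potassium depolarization seen as dye fluorescence rise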
# KCNK9 inh conf – confirmation of human KCNK9 potassium channel inhibitors | HEK293 KCNK9 cells, FluxOR thallium flux fluorescence | shares compounds with KCNK9 inh | inhibition, % at 10 µM | hit rate 43% among 4,900;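 active = thallium signal inhibited by more than 5 SD of the compound-free buffer control wells, on both duplicate plates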;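 note: 0% = assay buffer control wells without compound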
# Kir21 sel – mouse Kir2.1 off-target activity of KCNK9 modulators | shares compounds with KCNK9 inh | Kir2.1 cells, FluxOR thallium flux fluorescence | inhibition, % at 10 µM | hit rate 4% among 4,900;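 active = thallium signal drop more than 5 SD beyond the mean of the no-compound control wells, seen in both duplicate plates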;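 note: signal is fluorescence rise after thallium addition divided by baseline fluorescence; plate controls were assay buffer only for no effect and full block by chlorpromazine control for full effect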
# HEK293 Tl ctr – second counter-screen for KCNK9 modulators: effect in non-induced cells. non-induced KCNK9-HEK293, FluxOR thallium flux. shares compounds with KCNK9 inh. hit rate 40% among 4,900. inhibition, % at 10 µM;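 active = thallium signal drop beyond 5 SD of the untreated control mean, on both duplicate plates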;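 note: plate controls were buffer only IC0 wells for no effect and SID17386958 at its maximal inhibitory level for full effect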
# Numbers without * were called inactive; i = inactive; nt = no result shown.
SMILES,Kir21 inh,KCNK9 inh,KCNQ1 act,KCNQ1 inh,KCNK3 block,hERG rescue,KCNK9 inh conf,Kir21 sel,HEK293 Tl ctr
CC(C)CNC(=O)N1c2ccccc2Sc2ccccc21,-0.75,i,i,i,i,-12.5,i,i,i
Nc1c(C(=O)Nc2nccs2)sc2nc(-c3cccs3)cc(C(F)(F)F)c12,0.01,i,i,i,i,0.6,nt,nt,nt
N=c1c2ccccc2nc2n1CCCCCCCCCCC2,-2.05,i,i,i,i,-9.2,nt,nt,nt
CC1CC1C(=O)OCc1cc(=O)n2cc(Br)ccc2n1 (stereo not drawn),-0.26,i,i,i,i,-5.4,nt,nt,nt
CC1CC(=O)c2ccccc2C1C (stereo not drawn),nt,nt,nt,nt,i,nt,nt,nt,nt
Cc1cc(C(=O)OC(C)C(=O)Nc2nc(-c3ccccc3)cs2)c(C)o1 (stereo not drawn),-0.07,i,i,i,i,-7.6,i,i,i
COc1cc(OC)c2ccc(=O)oc2c1C(CCN1CCN(c2ccccc2)CC1)c1ccc(N(C)C)cc1 (stereo not drawn),1.23,i,i,i,i,-13.7,i,i,i
COc1cc(C)ccc1OCc1cc(C(=O)N(Cc2c(C)nn(C)c2C)C2CC2)no1,-0.93,i,i,i,i,-7.0,nt,nt,nt
CCOc1ccccc1OCCOCCOc1c(Cl)cccc1Cl,-3.04,-9*,i,i,i,-8.3,i,i,37.5%*
CC(C)c1ccc(C2C3=C(COC3=O)Nc3cc4c(cc32)OCO4)cc1 (stereo not drawn),1.13,-9.43*,i,i,i,-16.8,i,i,i
O=C(CC(C(=O)O)c1ccc(Cl)cc1)c1ccc(Br)cc1 (stereo not drawn),-0.06,i,i,i,i,2.0,nt,nt,nt
O=C(CSc1ccc2ccccc2n1)N1CCC(c2noc3ccc(F)cc23)CC1,-0.66,-9.02*,i,i,i,-9.2,i,i,i
C=C(C)C1CCC(C)=C1COC(=O)Nc1ccccc1 (stereo not drawn),-0.46,i,i,i,i,-7.2,i,i,i
CSc1ncc(C(C)=O)c(C)n1,-1.06,i,i,i,i,-7.5,nt,nt,nt
CCC(=O)N1c2ccc(S(=O)(=O)N3CCN(c4ccccc4Cl)CC3)cc2CC1C (stereo not drawn),1.19,i,i,i,i,-10.6,nt,nt,nt
CCOC(=O)c1c(NC(=S)Nc2ccccc2)sc2c1CC(C)(C)SC2,0.03,-9.05*,i,8*,i,-2.2,i,i,33.0%*
CNC(=O)c1ccc(-c2cc(C(F)(F)F)nn2C)s1,0.82,i,i,i,i,-7.1,nt,nt,nt
CN(C)C(C(=O)Nc1cc(Cl)cc(Cl)c1)c1ccccc1 (stereo not drawn),-2.47,-10.1*,i,i,i,-23.4,43.5%*,i,29.5%*
Cc1ccc(-c2nn(-c3cc(Cl)ccc3[N+](=O)[O-])c(=O)c3ccccc23)cc1C,-0.67,i,i,i,i,-9.1,i,i,i
CC1=NN(c2ccccc2)C(=O)/C1=C\C=C1\N(C)c2ccccc2C1(C)C,0.49,-9.13*,i,i,i,-11.1,i,i,i
Oc1cccc2c3c(oc12)CCCC3,0.04,i,i,i,i,-5.9,nt,nt,nt
Cc1ccc(S(=O)(=O)N2CCN(C(=O)/C=C/c3ccccc3)CC2)cc1C,nt,nt,nt,nt,i,nt,nt,nt,nt
CCOc1ccc(Br)cc1S(=O)(=O)Nc1ccccc1N1CCOCC1,-0.26,-10.4*,i,i,i,-10.6,i,i,i
CSCCC(NC(=O)c1ccco1)C(=O)N(C)CC(=O)Nc1c(Cl)cccc1Cl (stereo not drawn),2.2,i,i,i,i,-14.7,nt,nt,nt
Cc1ccc(C2=Nc3ccccc3SC(c3cccc([N+](=O)[O-])c3)C2)cc1 (stereo not drawn),1.53,-12.5*,i,i,-13.5*,-5.3,71.0%*,i,39.5%*
SMILES,Kir21 inh,KCNK9 inh,KCNQ1 act,KCNQ1 inh,KCNK3 block,hERG rescue,KCNK9 inh conf,Kir21 sel,HEK293 Tl ctr
Cc1ccc(C(C)NC(=O)c2cc3cc(Br)ccc3oc2=N)cc1 (stereo not drawn),-1.52,i,i,7*,i,-21.5,i,i,i
CCOc1ccccc1NC(=O)COC(=O)c1cccc(-c2ccc(OC(C)=O)cc2)c1,-2.19,-10.1*,i,i,i,-9.4,i,i,32.0%*
COc1cccc(COC(=O)C2CCN(S(=O)(=O)c3ccc(C)cc3C)CC2)c1OC,-0.12,i,i,i,i,-11.9,i,i,i
Cc1nc(SCC(=O)NC(C)(C#N)C2CC2)c2c(-c3cccs3)csc2n1 (stereo not drawn),-0.46,-10.7*,i,i,i,-11.7,48.0%*,i,i
COc1ccc(N=Cc2nc(-c3ccccc3)oc2OC(=O)c2ccccc2)cc1,0.06,i,i,i,i,-2.5,nt,nt,nt
O=C(O)C1C=Cc2ccccc2N1C(=O)c1ccccc1 (stereo not drawn) (tested in a mixture with another compound),nt,nt,nt,nt,i,nt,nt,nt,nt
CCN(C(=O)CSc1nc2cc(C(F)(F)F)ccc2n1Cc1ccccc1)C1CCS(=O)(=O)C1 (stereo not drawn),-0.93,-10*,i,i,i,-6.5,61.0%*,i,51.5%*
Cc1ccc(C(CCN(Cc2ccccc2)C(=O)c2ccco2)c2ccco2)cc1 (stereo not drawn),0.33,i,i,i,i,-32.7,nt,nt,nt
Cc1ccc(NC2CCCN(C(=O)C3CCCC3)C2)cc1C (stereo not drawn),-2.41,i,i,i,i,-6.3,i,i,i
CCCn1cc(SCC(=O)NCc2ccc3c(c2)OCO3)c2ccccc21,0.47,i,i,i,i,-11.1,nt,nt,nt
Cc1cccc(/C=C2/C(=O)/C(=C/c3ccccc3C)C3CCC2N3C)c1 (stereo not drawn),-0.84,i,i,i,i,-7.8,i,i,i
CCN(CC)c1ccc(C(=O)NNC(=O)CN2C(=O)NC3(CCCCC3)C2=O)cc1,1.54,i,i,i,i,-5.9,nt,nt,nt
Cc1ccc(NCc2nc3ccccc3n2CCOc2ccccc2)cc1,-0.23,-11.6*,i,i,i,-6.8,40.0%*,i,37.5%*
CC(C)COc1ccc(CSCCNC(=S)Nc2ccccc2)cc1,3.69,i,i,9*,i,-16.3,i,i,i
CCCCC(=O)N(c1ccc(C(=O)O)cc1)c1nc(-c2ccc(Cl)cc2)c(CC)s1,-1.13,i,i,i,i,-9.6,i,i,i
C[C@]12CC[C@H](O)CC1=C[C@H](O)C1C2CC[C@@]2(C)C1CC[C@@]2(O)C#Cc1ccc(CN)cc1 (stereo partly drawn),nt,nt,nt,nt,i,nt,nt,nt,nt

# Assay outcomes as filed in PubChem BioAssay.
